Assay results taken from ChEMBL document CHEMBL5029182, “Discovery of aryl aminothiazole γ-secretase modulators with novel effects on amyloid β-peptide production” (Bioorg Med Chem Lett, 2021).
The source made the active and inactive calls. The calls are words filed in the database; no cut-off is given here.

What was measured:
Type in all cases: cell-based
[1] = target: T1, Gamma-secretase (Homo sapiens) (UniProt Q96BI3+Q9NZ42+Q8WW43+P49768+Q92542+P49810); assay: Modulation of gamma secretase in HEK293 cells expressing APP-C99 assessed as effect on amyloid beta peptide levels at up to 10 uM incubated for 2 hrs by sandwich ELISA; conditions: dose microM <=10, time 2.0 hrs
Summary of the method: (§1)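 Concentration-response in HEK293 cells stably expressing C99 (APP C-terminal 99 residues with signal sequence), up to a maximum of 10 μM. Secreted Aβ37, Aβ38, Aβ40 and Aβ42 in medium each measured by a specific sandwich ELISA. Total secreted Aβ also determined by ELISA. Levels compared against DMSO vehicle alone.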

[2] = target: T1, Gamma-secretase (Homo sapiens); assay: Modulation of gamma secretase in HEK293 cells expressing APP-C99 assessed as increase in Abeta37 levels at 5 uM incubated for 2 hrs by sandwich ELISA
Summary of the method: (§2)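 HEK293 cells stably expressing C99 with signal sequence, grown in 24-well plates. Single compound concentration 5 μM as initial screen. Aβ37, Aβ38, Aβ40 and Aβ42 secreted into medium each quantified by a specific two-antibody sandwich ELISA. Levels compared with DMSO vehicle alone.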

[3] = target: T1, Gamma-secretase (Homo sapiens); assay: Modulation of gamma secretase in HEK293 cells expressing APP-C99 assessed as increase in Abeta38 levels at 5 uM incubated for 2 hrs by sandwich ELISA; summary of the method: as §2
[4] = target: T1, Gamma-secretase (Homo sapiens); assay: Modulation of gamma secretase in HEK293 cells expressing APP-C99 assessed as decrease in Abeta40 levels at 5 uM incubated for 2 hrs by sandwich ELISA; summary of the method: as §2
[5] = target: T1, Gamma-secretase (Homo sapiens); assay: Modulation of gamma secretase in HEK293 cells expressing APP-C99 assessed as decrease in Abeta42 levels at 5 uM incubated for 2 hrs by sandwich ELISA; summary of the method: as §2
[6] = target: T1, Gamma-secretase (Homo sapiens); assay: Modulation of gamma secretase in HEK293 cells expressing APP-C99 assessed as increase in Abeta37 levels incubated for 2 hrs by sandwich ELISA; conditions: filed as modulator
Summary of the method: (§3)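 HEK293 cells transiently transfected with C99 (APP C-terminal fragment carrying a signal sequence for membrane insertion) and treated over a concentration range. Secreted Aβ37, Aβ38, Aβ40 and Aβ42 in medium each detected by a specific two-antibody sandwich ELISA. Levels expressed relative to DMSO vehicle alone.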

[7] = target: T1, Gamma-secretase (Homo sapiens); assay: Modulation of gamma secretase in HEK293 cells expressing APP-C99 assessed as increase in Abeta38 levels incubated for 2 hrs by sandwich ELISA; conditions: filed as modulator; summary of the method: as §3
[8] = target: T1, Gamma-secretase (Homo sapiens); assay: Modulation of gamma secretase in HEK293 cells expressing APP-C99 assessed as decrease in Abeta40 levels incubated for 2 hrs by sandwich ELISA; summary of the method: as §3
[9] = target: T1, Gamma-secretase (Homo sapiens); assay: Modulation of gamma secretase in HEK293 cells expressing APP-C99 assessed as decrease in Abeta42 levels incubated for 2 hrs by sandwich ELISA; summary of the method: as §3
[10] = target: T1, Gamma-secretase (Homo sapiens); assay: Modulation of gamma secretase in HEK293 cells expressing APP-C99 assessed as increase in Abeta37 levels at up to 10 uM incubated for 2 hrs by sandwich ELISA; conditions: filed as modulator, dose microM <=10, time 2.0 hrs; summary of the method: as §1
[11] = target: T1, Gamma-secretase (Homo sapiens); assay: Modulation of gamma secretase in HEK293 cells expressing APP-C99 assessed as increase in Abeta38 levels at up to 10 uM incubated for 2 hrs by sandwich ELISA; conditions: dose microM <=10, time 2.0 hrs; summary of the method: as §1
[12] = target: T1, Gamma-secretase (Homo sapiens); assay: Modulation of gamma secretase in HEK293 cells expressing APP-C99 assessed as decrease in Abeta40 levels at up to 10 uM incubated for 2 hrs by sandwich ELISA; conditions: dose microM <=10, time 2.0 hrs; summary of the method: as §1
[13] = target: T1, Gamma-secretase (Homo sapiens); assay: Modulation of gamma secretase in HEK293 cells expressing APP-C99 assessed as decrease in Abeta42 levels at up to 10 uM incubated for 2 hrs by sandwich ELISA; conditions: dose microM <=10, time 2.0 hrs; summary of the method: as §1

Activity [4] | Activity [5] | Activity ([2]; filed as modulator) | Activity ([3]; filed as modulator) | Structure (SMILES) | other results
 |  |  |  | Cc1cn(-c2ccc(-c3csc(NC4C5CC6CC(C5)CC4C6)n3)cc2F)cn1 (stereo unspecified) | Activity ([1]; filed as modulator): Active
inactive | inactive |  |  | Cc1cn(-c2ccc(-c3csc(Nc4cc(F)ccc4F)n3)cc2F)cn1 | Activity [2]: inactive; Activity [3]: inactive
 |  |  |  | Cc1cn(-c2ccc(-c3csc(Nc4cc(F)ccc4C)n3)cc2F)cn1 | Activity [6]: Dose-Dependent Effect; Activity [7]: Dose-Dependent Effect; Activity [8]: inactive; Activity [9]: inactive
 |  |  |  | Cc1cn(-c2ccc(-c3csc(Nc4cc(F)c(F)cc4F)n3)cc2F)cn1 | Activity [10]: Active; Activity [11]: inactive; Activity [12]: inactive; Activity [13]: inactive
inactive | inactive | Active | Active | Cc1cn(-c2ccc(-c3csc(Nc4cc(Br)c(Br)cc4Br)n3)cc2F)cn1 | 
inactive | inactive |  |  | Cc1cn(-c2ccc(-c3csc(Nc4cccc(F)c4F)n3)cc2F)cn1 | Activity [2]: inactive; Activity [3]: inactive
 |  | Active | Active | Cc1cn(-c2ccc(-c3csc(Nc4c(F)cc(F)cc4F)n3)cc2F)cn1 | Activity ([4]; filed as modulator): Active; Activity ([5]; filed as modulator): Active
inactive | inactive |  |  | Cc1cn(-c2ccc(-c3csc(Nc4cc(Cl)c(Cl)cc4Cl)n3)cc2F)cn1 | Activity [2]: inactive; Activity [3]: inactive
inactive | inactive | Active | Active | Cc1cn(-c2ccc(-c3csc(Nc4cccc(F)c4)n3)cc2F)cn1 | 
 |  |  |  | Cc1cn(-c2ccc(-c3csc(Nc4ccccc4)n3)cc2F)cn1 | Activity [1]: inactive
 |  |  |  | Cc1cn(-c2ccc(-c3csc(NCc4ccccc4)n3)cc2F)cn1 | Activity ([1]; filed as modulator): Active
 |  |  |  | Cc1cn(-c2ccc(-c3csc(Nc4cc(C)c(C)cc4C)n3)cc2F)cn1 | Activity ([1]; filed as modulator): Active
 |  |  |  | Cc1cn(-c2ccc(-c3csc(Nc4ccc(O)cc4)n3)cc2F)cn1 | Activity ([1]; filed as modulator): Active
inactive | inactive | Active | Active | Cc1cn(-c2ccc(-c3csc(Nc4ccc(Cl)cc4Cl)n3)cc2F)cn1 | 
 |  |  |  | Cc1cn(-c2ccc(-c3csc(Nc4ccc([N+](=O)[O-])cc4)n3)cc2F)cn1 | Activity ([1]; filed as modulator): Active
 |  |  |  | Cc1ccc(F)c(Nc2nc(-c3ccc(-n4cnc(C)c4)c(F)c3)cs2)c1 | Activity [6]: Dose-Dependent Effect; Activity [7]: Dose-Dependent Effect; Activity [8]: inactive; Activity [9]: inactive
 |  |  |  | CCc1cc(Nc2nc(-c3ccc(-n4cnc(C)c4)c(F)c3)cs2)c(F)cc1C | Activity ([4]; filed as modulator): Active; Activity ([5]; filed as modulator): Active
inactive | inactive | Active | Active | Cc1cn(-c2ccc(-c3csc(Nc4cc(C)c(C)cc4F)n3)cc2F)cn1 | 
inactive | inactive |  |  | Cc1cn(-c2ccc(-c3csc(Nc4ccc(F)c(F)c4)n3)cc2F)cn1 | Activity [2]: inactive; Activity [3]: inactive
inactive | inactive | Active | Active | Cc1cn(-c2ccc(-c3csc(Nc4ccc(F)cc4)n3)cc2F)cn1 | 
 |  |  |  | Cc1ccc(Nc2nc(-c3ccc(-n4cnc(C)c4)c(F)c3)cs2)c(F)c1 | Activity [6]: Dose-Dependent Effect; Activity [7]: Dose-Dependent Effect; Activity [8]: inactive; Activity [9]: inactive
 |  |  |  | Cc1cn(-c2ccc(-c3csc(Nc4ccc(F)cc4C)n3)cc2F)cn1 | Activity [6]: Dose-Dependent Effect; Activity [7]: Dose-Dependent Effect; Activity [8]: inactive; Activity [9]: inactive
 |  |  |  | Cc1ccc(Nc2nc(-c3ccc(-n4cnc(C)c4)c(F)c3)cs2)c(C)c1 | Activity [1]: inactive
inactive | inactive | Active | Active | Cc1cn(-c2ccc(-c3csc(Nc4ccc(F)cc4F)n3)cc2F)cn1 | 
 |  |  |  | CCc1cc(Nc2nc(-c3ccc(-n4cnc(C)c4)c(F)c3)cs2)c(C)cc1C | Activity ([1]; filed as modulator): Active
inactive | inactive | Active | Active | Cc1cn(-c2ccc(-c3csc(Nc4cc(C)c(F)cc4C)n3)cc2F)cn1 | 
inactive | inactive | Active | Active | Cc1cn(-c2ccc(-c3csc(Nc4ccccc4F)n3)cc2F)cn1 | 
inactive | inactive |  |  | Cc1cn(-c2ccc(-c3csc(Nc4c(F)cccc4F)n3)cc2F)cn1 | Activity [2]: inactive; Activity [3]: inactive
 |  |  |  | Cc1cn(-c2ccc(-c3csc(NC4CCCCC4)n3)cc2F)cn1 | Activity ([1]; filed as modulator): Active
inactive | inactive |  |  | Cc1cn(-c2ccc(-c3csc(Nc4cc(F)c(C)cc4C)n3)cc2F)cn1 | Activity [2]: inactive; Activity [3]: inactive
